Experimental findings from ChEMBL document CHEMBL3217642, “Mechanistic insight into inhibition of two-component system signaling” (Medchemcomm, 2013) are described below.

The nature of test [1]: Inhibition of Thermotoga maritima histidine kinase HK853 autophosphorylation. In outline:
(§1)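 Purified HK853 (600 ng) in 50 mM Tris–HCl, 0.2 M KCl, 5 mM MgCl2, pH 7.8 preincubated 30 min with varied analogue concentrations (DMSO ≤5% v/v), then labeled with BODIPY-FL-ATPγS (2 μM final), 1 h RT in dark. Quenched with SDS loading buffer (unheated), resolved by SDS-PAGE, fluorescence band intensity integrated; gels then coomassie stained.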

For test [2], the system named is Thermotoga maritima. Put plainly: Induction of Thermotoga maritima histidine kinase HK853 aggregation up to 10 mM by gel based assay. In outline:
(§2)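 Purified HK853 (0.44 μM) in 20 mM HEPES pH 7.5, with or without 0.1% final Triton X-100, incubated with varied analogue concentrations (DMSO ≤5% v/v) 4 h RT. Read by native-PAGE with silver staining (band disappearance), and by SDS-PAGE after BS3 crosslinking (100-fold molar excess, 2 h RT, quenched with 20 mM ammonium bicarbonate) with silver staining.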

For test [3], the system named is Thermotoga maritima. Put plainly: Inhibition of Thermotoga maritima histidine kinase HK853 autophosphorylation up to 10 mM. The essentials: as §1
The nature of test [4]: Binding affinity to Thermotoga maritima histidine kinase HK853 by STD-NMR analysis.
The subject of test [5] is Thermotoga maritima. Put plainly: Binding affinity to Thermotoga maritima histidine kinase HK853 by STD-NMR analysis in presence of ADP.
Test [6] deals with Thermotoga maritima. Put plainly: Displacement of BODIPY-FL-ATP-gamma-S from Thermotoga maritima histidine kinase HK853 at 1 mM to 600 uM. The essentials:
as §1

Test [7] relates to Thermotoga maritima. Put plainly: Binding affinity to Thermotoga maritima histidine kinase HK853 D411A mutant by STD-NMR analysis.
The test system of test [8] is Thermotoga maritima. Put plainly: Induction of Thermotoga maritima histidine kinase HK853 aggregation up to 1000 uM by gel based assay. The essentials:
as §2

Test [9] relates to Thermotoga maritima. Put plainly: Inhibition of Thermotoga maritima histidine kinase HK853 autophosphorylation at 10 mM. In outline: as §1

pIC50, pKd: −log10 of the molar value. The source made the active and inactive calls. The calls are words filed in the database; no cut-off is given here.

As a reminder, the pIC50 is −log10 of the IC50, conventionally taken in molar units. Low readings indicate a high IC50, high ones a low IC50. As usually defined, the pKd is −log10 of the Kd, conventionally taken in molar units. High values mean a low Kd, low ones a high Kd.

For `C/C(=C/CC(C)(C)/C=C/C(=O)N[C@@H](Cc1c[nH]c2ccccc12)C(=O)O)CC/C=C(\C)Br`, in [1], the pIC50 was 4.36.

In the case of `CS(=O)(=O)c1ccc(CCNC(=N)N)cc1`, the outcome in test [2] and in test [5] was inactive. In addition, in [3], the inhibition entry was “Active”. This compound had a pKd in test [4] of 3.24.

For `CCCCCCCCCCOc1ccc(CCNC(=N)N)cc1`, in [6], the inhibition result is “Active”.

With `N=C(N)NCCc1ccc(O)cc1`, the result in test [7] was inactive. The inhibition result in [8] and in test [9] was “inactive” in each case. This compound showed a pKd in test [4] of 2.62.

Regarding `CCCN(C(=O)/C(C#N)=C(/C)O)c1nc(-c2ccc(C(C)(C)C)cc2)cs1`, the pIC50 in [1] is 4.52.

Take `CCCCCCCOc1ccc(CCNC(=N)N)cc1`: the inhibition entry in [6] was “Active”.
